“Also recorded” adds a separate entry of the source.

Data set [1] concerns New Zealand White rabbits. The data set is described as follows: Ear bleeding time in the arterial FeCl2-injury rabbit model. In kind it is in vivo.
Data set [2] relates to New Zealand White rabbits. Put plainly: Arterial thrombosis. In kind it is in vivo. To be noted: rabbit carotid artery FeCl2.
A further data set deals with PT in rabbit plasma. The data set is described as follows: Ex vivo PT in the rabbit liver-injury model.
Data set [3] deals with New Zealand White rabbits. Put plainly: Rabbit liver-injury bleeding model. In kind it is in vivo. The method, boiled down: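 Male New Zealand White rabbits (2.5–3.3 kg) were anaesthetised with ketamine/xylazine and kept at 37°C. A 1 × 1 cm triangular wedge was cut from the liver edge. Pre‑weighed swabs were applied at 30‑s intervals for up to 30 min to give bleeding time and blood loss.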

The subject of data set [4] is New Zealand White rabbits. Put plainly: Ear bleeding time in the AV shunt model, prevention protocol. In kind it is in vivo. To be noted: rabbit AV shunt, any dose (0.3, 1, 3 mg/kg iv) or time point.
The subject of data set [5] is APTT in guinea pig plasma. Put plainly: APTT clotting time in guinea pig plasma. As to conditions: mean, n = 2–9. In kind it is biochemical. The method, boiled down:
(§1)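 Plasma came from untreated donor animals, collected into citrate, centrifuged at 2500 ×g for 20 min at 4°C, and stored at −20°C. Plasma was incubated with test compound (0–37.5 µM) for 3 min at 37°C, then with kaolin/cephalin APTT reagent for 3 min. Clotting was started with 0.025 M CaCl₂ and timed on an automated coagulometer. EC₁₅₀ is the concentration giving a 1.5‑fold APTT increase.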

For data set [6], the system named is New Zealand White rabbits. The data set is described as follows: Arterio-venous shunt model in rabbits, prevention protocol. In kind it is in vivo. As to conditions: rabbit AV shunt; for Thrombus weight: mean (± SEM), control 14.8 (± 2) mg. In outline: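 Male New Zealand White rabbits (2.7–3.0 kg) were anaesthetised with ketamine/xylazine (i.m. bolus, then ear‑vein infusion). A shunt joined the right carotid artery to the left jugular vein through a 4 cm polyethylene tube holding a 6 cm nylon‑wire loop. An i.v. bolus (0.3, 1 or 3 mg/kg) was given 10 min before opening. After 15 min the wire and thrombus were removed and weighed.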

Data set [7] relates to APTT in plasma of monkeys. Put plainly: APTT clotting time in monkey plasma. In kind it is biochemical.
The next data set deals with APTT in mouse plasma. The data set is described as follows: APTT clotting time in mouse plasma. In kind it is biochemical. To be noted: mean, n = 2–9. In outline:
as §1

In data set [8] the test system is New Zealand White rabbits. Put plainly: Gum bleeding time in rabbits. As to conditions: rabbit; intravenous asundexian. In kind it is in vivo. In outline: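 Male New Zealand White rabbits (2.7–3.0 kg) were under ketamine/xylazine anaesthesia during the arterial FeCl₂‑injury thrombosis experiment. Test compound was given i.v., alone or with aspirin plus ticagrelor. Ear bleeding time and, by an equivalent technique, gum‑mucosa bleeding time were recorded as the time at which bleeding stopped.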

For data set [9], the system named is New Zealand White rabbits. Put plainly: Ear bleeding time in the venous FeCl2-injury rabbit model. In kind it is in vivo. As to conditions: asundexian 0.6, 2, or 6 mg/kg iv, any dose group. The method, boiled down: (§2)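 Male New Zealand White rabbits (2.7–3.0 kg) were anaesthetised with ketamine/xylazine, with the femoral artery and vein cannulated. Thirty min after i.v. dosing, the jugular vein was exposed to FeCl₂ (13% in 100 µl water) on filter paper for 5 min. After a further 30 min the injured vein was excised and the thrombus weighed. Ear bleeding time was recorded as the time bleeding stopped.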

For a further data set, the system named is PT in human plasma. Put plainly: Prothrombin time in human plasma. In kind it is biochemical. As to conditions: 0–37.5 µM. The method, boiled down:
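Human citrated plasma (pooled volunteer plasma or purchased) was incubated with test compound (0–37.5 µM) for 3 min at 37°C. It was then mixed with thromboplastin, and clotting time was measured at 37°C on an automated coagulometer.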

The subject of data set [10] is New Zealand White rabbits. Put plainly: Venous thrombosis. In kind it is in vivo. To be noted: rabbit jugular vein FeCl2. The method, boiled down:
as §2

In the next data set the test system is APTT in dog plasma. Put plainly: APTT clotting time in dog plasma. In kind it is biochemical. As to conditions: mean, n = 2–9. In outline: as §1
Another data set deals with APTT in pig plasma. Put plainly: APTT clotting time in pig plasma. To be noted: mean, n = 2–9. In kind it is biochemical. The method, boiled down: as §1
The target of data set [11] is T1, FXIa (Oryctolagus cuniculus, UniProt G1SSQ6). Put plainly: Ex vivo FXIa inhibition in the arterial FeCl2-injury rabbit model. As to conditions: mean (± SD) vs control group. The method, boiled down:
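Anaesthetised male New Zealand White rabbits received oral test compound in the arterial FeCl₂‑injury model. Citrated blood was drawn at the start of the thrombosis experiment, centrifuged at 2500 ×g for 10 min at 4°C, and stored at −20°C. FXIa activity was measured by kaolin/cephalin activation (3 min, 37°C), then 400 µM AMC substrate plus 5.6 µM kallikrein inhibitor. The fluorescence slope over the first 5 min was compared with controls.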

Data set [12] has as its system New Zealand White rabbits. Put plainly: Arterio-venous shunt model in rabbits, intervention protocol. In kind it is in vivo. As to conditions: rabbit AV shunt. The method, boiled down:
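Anaesthetised male New Zealand White rabbits (2.7–3.0 kg, ketamine/xylazine) carried a carotid‑artery to jugular‑vein shunt: a 4 cm polyethylene tube with a 6 cm nylon‑wire loop. Test compound was given as an i.v. bolus (1 or 5 mg/kg) via the femoral vein 10 min after the shunt was opened. The shunt ran 30 min, then the wire and attached thrombus were weighed.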

Data set [13] has as its system APTT in rabbit plasma. The data set is described as follows: APTT clotting time in rabbit plasma. In kind it is biochemical. As to conditions: mean, n = 2–9. In outline: as §1
The subject of data set [14] is APTT in rabbit plasma. Put plainly: Ex vivo APTT in the rabbit liver-injury model.
Data set [15] deals with T1, FXIa. Put plainly: Ex vivo FXIa activity in the AV shunt model. To be noted: rabbit AV shunt; preventative and interventional iv treatment.
The test system of the next data set is APTT in rat plasma. Put plainly: APTT clotting time in rat plasma. In kind it is biochemical. To be noted: mean, n = 2–9. In outline: as §1
The conditions of data set [16]: cited from earlier work.
[17] abbreviates: apixaban 1 mg/kg iv + aspirin + ticagrelor.
The mark [18] stands for this setting: apixaban 3 mg/kg iv + aspirin + ticagrelor.
Where [19] appears, read: dabigatran high dose (1 mg/kg iv).
[20] abbreviates: dabigatran low dose (0.3 mg/kg iv).

T1 sequence (G1SSQ6 19-624): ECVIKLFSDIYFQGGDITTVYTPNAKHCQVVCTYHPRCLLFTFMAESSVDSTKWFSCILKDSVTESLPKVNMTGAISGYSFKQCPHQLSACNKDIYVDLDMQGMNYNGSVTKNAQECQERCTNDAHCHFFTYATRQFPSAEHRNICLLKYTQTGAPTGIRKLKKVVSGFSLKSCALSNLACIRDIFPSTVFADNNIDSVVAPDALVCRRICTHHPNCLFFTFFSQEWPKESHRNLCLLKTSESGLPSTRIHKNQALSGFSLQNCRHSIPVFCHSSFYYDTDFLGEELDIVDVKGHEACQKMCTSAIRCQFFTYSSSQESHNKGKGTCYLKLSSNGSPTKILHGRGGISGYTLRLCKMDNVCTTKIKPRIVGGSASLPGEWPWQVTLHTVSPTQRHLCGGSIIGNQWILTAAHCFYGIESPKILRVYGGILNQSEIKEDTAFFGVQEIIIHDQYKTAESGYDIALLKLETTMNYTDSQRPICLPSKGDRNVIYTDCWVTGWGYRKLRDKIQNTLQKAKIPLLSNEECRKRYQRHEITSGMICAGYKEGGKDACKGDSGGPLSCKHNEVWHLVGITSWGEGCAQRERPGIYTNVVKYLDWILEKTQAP

`COc1ccc(-n2nc(C(N)=O)c3c2C(=O)N(c2ccc(N4CCCCC4=O)cc2)CC3)cc1` [apixaban, 1‐(4‐methoxyphenyl)‐7‐oxo‐6‐(4‐(2‐oxopiperidin‐1‐yl)phenyl)‐4,5,6,7‐tetrahydro‐1H ‐pyrazolo[3,4‐c]pyridine‐3‐carboxamide, reference compound]: the “Increase of ear bleeding time vs aspirin and ticagrelor alone” value is on record as 2.8 fold in data set [1] (setting [17]) and 6.6 fold in [1] (setting [18]). Moreover, the figures for the “Additional reduction in thrombus weight on top of aspirin and ticagrelor” value in [2] (setting [17]) and in [2] (setting [18]) were 46% and 83%, respectively.
On to `CC[C@@H](C(=O)Nc1ccc(C(N)=O)c(F)c1)n1cc(OC)c(-c2cc(Cl)ccc2-n2cc(C(F)(F)F)nn2)cc1=O` [asundexian], for which the “Effect on PT” value in the data set on PT in rabbit plasma (asundexian 6 and 12 mg/kg iv) was “no effect”; in the data set on PT in human plasma, “little to no effect”. Further, the “Bleeding time vs controls” value in [3] (asundexian 6 and 12 mg/kg iv) is “neither 6 nor 12 mg/kg asundexian led to any significant effect; also recorded: no significant effect”. The “Blood loss vs controls” value in data set [3] (asundexian 6 and 12 mg/kg iv) is reported as “neither 6 nor 12 mg/kg asundexian led to any significant effect; also recorded: no significant effect”. In data set [4], the “Bleeding times following ear incision” value is on record as “not prolonged”. Moreover, the “APTT prolongation, EC150” value in data set [5] is 2.13 µM; with APTT in mouse plasma, above 12.5 µM; in the data set on APTT in dog plasma, 1.59 µM; with APTT in pig plasma, 0.51 µM; in the data set with APTT in rabbit plasma [13], 1.50 µM; with APTT in rat plasma, above 12.5 µM. Besides, the “Thrombus weight reduction vs control” value worked out at 14% in [6] (0.3 mg/kg iv); 59% in [6] (1 mg/kg iv, P < .01); 71% in [6] (3 mg/kg iv, P < .001); 25% in data set [10] (asundexian 0.6 mg/kg iv); 74% in data set [10] (asundexian 2 mg/kg iv); 90% in data set [10] (asundexian 6 mg/kg iv). Besides, the “Thrombus weight reduction vs control” value in data set [12] (1 mg/kg iv, P < .05) is listed as 33%; in [12] (5 mg/kg iv, P < .001), 62%; in data set [2] (asundexian 0.6 mg/kg iv bolus), 25%; in [2] (asundexian 20 mg/kg iv bolus), 88%; in data set [2] (oral 10 mg/kg, 2 h before, P < .05), 30%; in data set [2] (oral 30 mg/kg, 2 h before, P < .001), 91%. Further, the Thrombus weight was 6.1 (± 0.9) mg in [6] (1 mg/kg iv); 4.3 (± 0.5) mg in [6] (3 mg/kg iv); 14.0 (± 3.5) mg in data set [12] (5 mg/kg iv, mean (± SEM), control 36.7 (± 3.2) mg). For the same molecule, in data set [7], the “Effect on APTT” value was “prolonged”. Besides, the Gum bleeding time result in [8] is reported as “no increase”. Besides, the Ear bleeding time result in data set [9] was “No ear bleeding time prolongation”. The figures for the “Reduction of FXIa activity ex vivo” value on FXIa [11] (oral 10 mg/kg) and at FXIa [11] (oral 30 mg/kg) were 17% (± 22%) and 44% (± 29%), respectively. In addition, the “Ear bleeding time vs aspirin and ticagrelor alone” value in data set [1] (asundexian iv + aspirin + ticagrelor) is given as “did not further increase”. The “Ear bleeding time vs control” value is listed as “no prolongation” in [1] (oral asundexian 10 mg/kg and 30 mg/kg); “no increase” in [1] (prophylactic intravenous asundexian 0.6-20 mg/kg). The “Additional reduction in thrombus weight on top of aspirin and ticagrelor” value in [2] (asundexian 2 mg/kg iv + aspirin + ticagrelor) is reported as 32%; in data set [2] (asundexian 6 mg/kg iv + aspirin + ticagrelor), 70%; in data set [2] (asundexian 12 mg/kg iv + aspirin + ticagrelor), 98%. Further, the results for the APTT increase in the data set on APTT in rabbit plasma [14] (asundexian high dose (12 mg/kg iv)) and in the data set with APTT in rabbit plasma [14] (asundexian low dose (6 mg/kg iv)) were 2.3 fold and 1.7 fold, respectively. The “Ex vivo FXIa activity” value at FXIa [15] is reported as “reduced FXIa activity”.
Regarding `[H]/N=C(/N)c1ccc(NCc2nc3cc(C(=O)N(CCC(=O)O)c4ccccn4)ccc3n2C)cc1` [dabigatran, reference compound], the PT increase with PT in rabbit plasma (setting [19]) is on record as 1.7 fold; with PT in rabbit plasma (setting [20]) it was 1.1 fold. The “Increase of bleeding time vs controls” value in data set [3] (dabigatran 0.3 mg/kg iv, control mean 5.7 min (340 s)) was “approximately 5 fold”. Moreover, in data set [3] (dabigatran 1 mg/kg iv, maximum observation period 30 min), the Bleeding time is recorded as above 30 min. The figures for the APTT increase in the data set with APTT in rabbit plasma [14] (setting [19]) and in the data set on APTT in rabbit plasma [14] (setting [20]) were 2.2 fold and 1.4 fold, respectively.
Consider `O=C(NC[C@H]1CN(c2ccc(N3CCOCC3=O)cc2)C(=O)O1)c1ccc(Cl)s1` [rivaroxaban, reference compound], for which, in data set [1] (rivaroxaban iv bolus + infusion, significant for the higher dose), the “Ear bleeding time vs control” value is reported as “prolonged”. Also, the “Thrombus weight reduction (mean)” value in data set [2] (rivaroxaban iv 0.08 mg/kg +0.09 mg/kg/hour) is recorded as 51%; in [2] (rivaroxaban iv 0.24 mg/kg +0.27 mg/kg/hour), 77%.
In the case of “Osocimab: fully human IgG1 antibody targeting coagulation factor XIa”, the mean elimination half-life in [16] was 30 to 44 days.

B1: abelacimab: FXI antibody, dual inhibitor of factor XI and factor XIa (antibody, chains of the INN, looked up, V domains shown)
VH: QVQLLESGGGLVQPGGSLRLSCAASGFTFSTAAMSWVRQAPGKGLEWVSGISGSGSSTYYADSVKGRFTISRDNSKNTLYLQMNSLRAEDTAVYYCARELSYLYSGYYFDYWGQGTLVTVSS
VL: QSVLTQPPSASGTPGQRVTISCSGSSSNIGSNDVSWYQQLPGTAPKLLIYKNYNRPSGVPDRFSGSKSGTSASLAISGLQSEDEADYYCSAWDQRQFDVVFGGGTKLTVL
In the case of B1, in data set [16], the elimination half-life was 25 to 30 days.

The values are drawn from article PMC9313898 (Journal of Thrombosis and Haemostasis, 2022).
